The RNAGym collection of RNA variant scans (doi:10.1126/science.aae0568)
Fewer inactive variants are shown than the library holds.

B1: tRNA (parent)
chain: GUUCCGUUGGCGUAAUGGUAACGCGUCUCCCUCCUAAGGAGAAGACUGCGGGUUCGAGUCCCGUACGGAACG

Variants of: B1
Assay: yeast fitness relative to wild type (ratio to wild type); higher = fitter; tRNA-Arg(CCU), competitive growth, 37 C, YPD
Summary of the method: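 The tRNA-Arg(CCU) gene variants were made by chemical synthesis with a 3% per-site mutation rate at 69 sites and inserted at the native genomic locus of Saccharomyces cerevisiae. After pooling, the strains were competed in YPD at 37°C for 24 hours in six parallel replicates. Gene amplicons from the start population and each end population were read by 100-nucleotide paired-end sequencing, and Darwinian fitness relative to wild type was taken from genotype frequency changes. Genotypes needed ≥ 100 starting reads, and estimates < 0.5 were set to 0.5.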

Row | Variant | yeast fitness
1 | U3A A20U | 0.834
2 | U3A C4U U7A C24U C60U | ≤ 0.5
3 | U3A A42G U53A | ≤ 0.5
4 | U3A C24G C29U A36G A43U | ≤ 0.5
5 | U3A C4G C60G G67A | ≤ 0.5
6 | U2G U54C C62G A70U | ≤ 0.5
7 | U3A A21C A36U | ≤ 0.5
8 | U3A A15C C22G U32C G41A | ≤ 0.5
9 | U3A C24G C31U C62A | ≤ 0.5
10 | U3A C30G U64A A69C | ≤ 0.5
11 | U3A C5U A21G A43C | 0.526
12 | U3A A37C A43C | ≤ 0.5
13 | U2G U13A C22U U54A C61G A69C | ≤ 0.5
14 | U3A A14U A57U | ≤ 0.5
15 | U2G U19A C66U | 0.606
16 | U2G U13C A21G G39C C55U | ≤ 0.5
17 | U3A C11U C55G C60G | ≤ 0.5
18 | U3A C4G U59A A65C A70C | ≤ 0.5
19 | U3A C30U G50C | ≤ 0.5
20 | U3A C27G C31U C33U A42C C49U | ≤ 0.5
21 | U3A C11U A37U G41A G52C A57C | ≤ 0.5
22 | U3A A15U C34U G48A C60U | ≤ 0.5
23 | U3A C24U G39A C55A | ≤ 0.5
24 | U3A C5G A21U | 0.539

Row | Variant | yeast fitness
25 | U3A A21G C33G C34G | ≤ 0.5
26 | U3A C5A G6C A14C G48C C55U G63U | ≤ 0.5
27 | U2G U13G U16C | ≤ 0.5
28 | U3A C24U A45C | 0.688
29 | U3A C5U C31G C62G A69U | 0.554
30 | U3A C4U G25C G58C | ≤ 0.5
31 | U2G U28G G68C | ≤ 0.5
32 | U3A A40G C55G | 0.813
33 | U3A A43G | 0.919
34 | U2G U19A A69U | 0.551
35 | U3A C5U G18C U54A G56A A70G | ≤ 0.5
36 | U3A C24U C46U G48A C49G | ≤ 0.5
37 | U2G U3G C11U G52C C55G A70G | ≤ 0.5
38 | U3A C24G C31U C62U A65C | ≤ 0.5
39 | U3A C27A A42G C46G | ≤ 0.5
40 | U3A A14U | 0.731
41 | U2G U28G U59A | ≤ 0.5
42 | U3A C5A G67A | 0.548
43 | U3A A21U | 0.71
44 | U3A A21G | 0.926
45 | U3A A21C | 0.768
46 | U2G U35C | 0.72
47 | U3A A43U C49U | 0.69
48 | U2G U53A | 0.532

Row | Variant | yeast fitness
49 | U2G U26A G52A | ≤ 0.5
50 | U3A C27U A69C | 0.713
51 | U2G U16G A21U C33A C66G | ≤ 0.5
52 | U2G U7G A43C A45U C60A | ≤ 0.5
53 | U3A A15G U19A G41A G50A | ≤ 0.5
54 | U3A C27G C62U A65U | ≤ 0.5
55 | U3A A45C | 0.88
56 | U3A A45G | 1
57 | U3A C30G U54C | 0.502
58 | U2G U32G A42U | ≤ 0.5
59 | U3A C34U A43G C49A G52A | ≤ 0.5
60 | U2G U28G A45C G63C | ≤ 0.5
61 | U2G U26G | 0.693
62 | U2G U26A | 0.828
63 | U3A C29G | 0.575
64 | U2G U26C C49U C55A | ≤ 0.5
65 | U3A C27A A43G | 0.586
66 | U3A C11U A69U | 0.627
67 | U3A C4U U7A C24U | ≤ 0.5
68 | U3A C29G G38A C62G | ≤ 0.5
69 | U3A A45G G67C | 0.628
70 | U3A C5A C29A G68A | ≤ 0.5
71 | U3A A20C U32A C62U G63A | 0.572
72 | U3A C4A U19C C27U C46A C62G A69U | ≤ 0.5

Row | Variant | yeast fitness
73 | U3A C4A A20C C29A C66U | ≤ 0.5
74 | U3A C31U | 1.02
75 | U3A C5A C33G C34U | 0.634
76 | U3A A37C A45C | 0.6
77 | U3A C11G C22A C33G | ≤ 0.5
78 | U2G U7G U16C C34U | ≤ 0.5
79 | U3A A45U C46G G52A G68C | ≤ 0.5
80 | U3A A15C U16C C66U | ≤ 0.5
81 | U3A A20G C22U G44C | ≤ 0.5
82 | U3A A36U U53G | 0.619
83 | U3A A14G G23C U32A G52C | ≤ 0.5
84 | U3A C33G C34G U35A G44A | 0.556
85 | U3A C30G A57C G58C | ≤ 0.5
86 | U3A A21U A65U | ≤ 0.5
87 | U3A C11G G17C C24G C46A G68C | 0.553
88 | U3A A37U C66A | ≤ 0.5
89 | U3A A14G G23C A65C | ≤ 0.5
90 | U3A C29A A37G | ≤ 0.5
91 | U3A C46A C66U | 0.734
92 | U3A A20C U32A A70G | ≤ 0.5
93 | U3A C11G C31G C62A | ≤ 0.5
94 | U3A C29U C31A A40C | 0.631
95 | U3A C22G C29U A65C | ≤ 0.5
96 | U3A C11G G41C | 0.61

Row | Variant | yeast fitness
97 | U3A A15U G23C C27U G52A | 0.64
98 | U3A C5A G12C G25A C30U A69C | ≤ 0.5
99 | U3A C29G C60G | ≤ 0.5
100 | U3A C24G C33G G51A U53A G56A G67C | ≤ 0.5
101 | U2G U28A C33U C46G | ≤ 0.5
102 | U3A A14G A15G A20U A37G G41A | 0.525
103 | U3A C11G A14C C62U G63A | ≤ 0.5
104 | U3A C31U U47C | 0.871
105 | U3A C5U U28A G58A | 0.5
106 | U2G U3G C29G C30G C46G | ≤ 0.5
107 | U3A C5G G10A C31U C33G G48C | ≤ 0.5
108 | U3A A20G G56A | 0.707
109 | U3A C5U C62A | ≤ 0.5
110 | U3A C31G C66U | 0.641
111 | U3A C27U G41C U64C A70C | 0.896
112 | U3A A14C A37C | ≤ 0.5
113 | U3A A21C C24G G63A | ≤ 0.5
114 | U3A C4U U7A C24U A42U G58A C62U G63A | ≤ 0.5
115 | U3A A21U U28A A42C A57G C66A | ≤ 0.5
116 | U2G U47C | 0.992
117 | U3A C4U U13A A36U C66U | 0.641
118 | U3A C5U C22G U53G | ≤ 0.5
119 | U2G U13A U28A G39A G48A C61G C66G | ≤ 0.5
120 | U3A C4U C11A U53A A65U | ≤ 0.5

Row | Variant | yeast fitness
121 | U3A A21U G23C A43C | ≤ 0.5
122 | U2G U8C U26C G56A | ≤ 0.5
123 | U3A C5A C30G G38C C60G | ≤ 0.5
124 | U3A C31U A40C G48A G68C | ≤ 0.5
125 | U3A A20C U32A A65U | ≤ 0.5
126 | U3A A37U | 0.754
127 | U3A A37C | 0.796
128 | U3A A37G | 0.887
129 | U3A C4U G10C C33G G52C | ≤ 0.5
130 | U3A C4U A37G A40U | ≤ 0.5
131 | U3A C4U C29G | ≤ 0.5
132 | U3A A40U A70G | 0.597
133 | U3A C5U A42C A43U G56C C66U | ≤ 0.5
134 | U3A C33U A43C | ≤ 0.5
135 | U3A C34G A45G | 0.537
136 | U3A A21C C24G C62U | 0.526
137 | U3A A14U C62U | 0.79
138 | U3A C5A C66U | ≤ 0.5
139 | U3A A21G G23C A36U C60A | ≤ 0.5
140 | U3A A21G U28A A42C A57G C66A | 0.733
141 | U3A C24G C31U C61A | 0.533
142 | U3A C11U U13C C31A | ≤ 0.5
143 | U3A A45U A69U | 0.788
144 | U3A A42C C61A | ≤ 0.5

Row | Variant | yeast fitness
145 | U3A A15C U47C | ≤ 0.5
146 | U3A C4A U8C C30U A45C G52C | ≤ 0.5
147 | U3A C22G C33G G51A | ≤ 0.5
148 | U3A C11G A40G U53G G68C | 0.654
149 | U3A C4G G6A U26G A70U | ≤ 0.5
150 | U3A C22G C30U U32G U53C G68C A70G | ≤ 0.5
151 | U3A C5A A65U | ≤ 0.5
152 | U3A C24G C29U A36G | 0.639
153 | U3A C5U | 0.85
154 | U3A C4U U13A A36U C62A C66U | ≤ 0.5
155 | U3A C4U A43G | 0.579
156 | U3A C27A | 0.86
157 | U3A C27G | 0.643
158 | U2G U32G | 0.68
159 | U2G U32C | 0.867
160 | U3A A14G A15U A36U G39C A40U C49U C55A | 0.612
161 | U3A C5G C46G U53A | 0.527
162 | U3A A42G | 0.73
163 | U3A A42C | 0.72
164 | U2G U13G A57G | 0.538
165 | U3A A36G C66U | 0.666
166 | U3A A20U C49U | 0.531
167 | U3A C11A C33U A37U G39C | ≤ 0.5
